Source: ChEMBL document CHEMBL1128176 (J Med Chem, 1995)

How the values were obtained:
[1] = biological target: T1, Leukotriene B4 receptor (Homo sapiens, UniProt Q9NPC1+Q15722); test: Binding affinity towards human LTB4 receptor measured as inhibition of binding of [3H]LTB4 to isolated human neutrophils
[2] = biological target: T1, Leukotriene B4 receptor; test: Inhibition of LTB4 induced expression of human neutrophil integrin CD11b/CD18.; type: functional
Summary of the method: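 Human neutrophils stimulated with LTB4; test agents, mostly as sodium salts, dissolved in dilute sodium bicarbonate vehicle. Integrin CD11b/CD18 surface expression read by flow cytometry. IC50 derived from inhibition of LTB4-induced up-regulation. Where SEM is given, the value is the mean of at least four determinations.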

[3] = biological target: Leukotriene B4 receptor (Cavia porcellus); test: Binding affinity towards Leukotriene B4 receptor guinea pig lung membrane using [3H]LTB4 as radioligand

CCc1cc(-c2ccc(F)cc2)c(O)cc1OCCCOc1cccc(OCCCCC(=O)O)c1CCC(=O)O
Ki [1]: 2.3 nM | IC50 [2]: 13 nM

CCCc1c(OCCCCCOc2cc(O)c(-c3ccc(F)cc3)cc2CC)cccc1Oc1ccccc1C(=O)O
Ki [1]: 150 nM | IC50 [2]: 9.5 nM | Ki [3]: 6.8 nM

CCCc1c(OCCCOc2cc(O)c(-c3ccccc3)cc2CC)cccc1Oc1ccccc1C(=O)O
Ki [1]: 19 nM | IC50 [2]: 11 nM | Ki [3]: 16 nM

CCCc1c(OCCCOc2cc(O)c(-c3ccc(F)cc3)cc2CC)cccc1Oc1ccccc1CC(=O)O
Ki [1]: 210 nM | IC50 [2]: 7.8 nM | Ki [3]: 8.4 nM

CCc1cc(-c2ccc(F)cc2)c(O)cc1OCCCOc1ccc2c(=O)c3cc(C(=O)O)ccc3oc2c1CCC(=O)O
Ki [1]: 0.47 nM | Ki [3]: 0.04 nM

CCc1cc(-c2ccc(F)cc2)c(O)cc1OCCCOc1ccccc1CCC(=O)O
Ki [1]: 8 nM | IC50 [2]: 31 nM | Ki [3]: 3.8 nM

CCc1cc(-c2ccc(F)cc2)c(O)cc1OCCCOc1cccc(OCCCCc2nnn[nH]2)c1CCC(=O)O
Ki [1]: 2.3 nM

CCc1cc(-c2ccc(F)cc2)c(O)cc1OCCCOc1cccc(Oc2ccccc2C(=O)O)c1Cc1ccccc1
Ki [1]: 390 nM | IC50 [2]: 220 nM | Ki [3]: 55 nM

CCCc1c(OCCCOc2cc(O)c(-c3ccc(F)cc3)cc2CC)ccc2c1OC(C(=O)O)CC2 (stereo not drawn)
Ki [1]: 3.8 nM | IC50 [2]: 17 nM | Ki [3]: 4.4 nM

CCCc1c(OCCCOc2cc(O)c(-c3ccc(F)cc3)cc2CC)cccc1Sc1ccccc1C(=O)O
Ki [1]: 350 nM | IC50 [2]: 7.4 nM | Ki [3]: 11 nM

CCCc1c(OCCCOc2cc(O)c(-c3ccccc3)cc2CC)cccc1Oc1cccc(F)c1C(=O)O
Ki [1]: 10 nM | IC50 [2]: 3.2 nM | Ki [3]: 14 nM

CCc1cc(-c2ccccn2)c(O)cc1OCCCCCC(C)(C)c1nn[nH]n1
Ki [1]: 453 nM

CCc1cc(-c2ccc(N(C)C)cc2)c(O)cc1OCCCCCC(C)(C)c1nn[nH]n1
Ki [1]: 16 nM

CCCc1c(OCCCOc2cc(O)c(-c3ccc(F)cc3)cc2CC)cccc1C(=O)c1ccccc1C(=O)O
Ki [1]: 35 nM | IC50 [2]: 13 nM | Ki [3]: 11 nM

CCc1cc(-c2ccccc2)c(O)cc1OCCCOc1ccc2c(=O)c3cc(C(=O)O)ccc3oc2c1CCC(=O)O
Ki [1]: 0.51 nM | Ki [3]: 0.11 nM

CCc1cc(-c2ccccc2)c(O)cc1OCCCOc1ccc2c(=O)c3ccccc3oc2c1CCC(=O)O
Ki [1]: 22 nM | Ki [3]: 12 nM

CCCc1c(OCCCOc2cc(O)c(-c3ccccc3)cc2CC)ccc2c1OC(C(=O)O)CC2 (stereo not drawn)
Ki [1]: 3.3 nM | IC50 [2]: 110 nM | Ki [3]: 2.8 nM

CCCc1cc(CC)c(OCCCCCC(C)(C)c2nn[nH]n2)cc1O
Ki [1]: 9.3 nM

CCCc1c(OCCCCOc2cc(O)c(-c3ccc(F)cc3)cc2CC)cccc1Oc1ccccc1C(=O)O
Ki [1]: 39 nM | IC50 [2]: 5.1 nM | Ki [3]: 19 nM

CCCc1c(OCCCOc2cc(O)c(-c3ccc(F)cc3)cc2CC)cccc1Oc1cc(F)ccc1C(=O)O
Ki [1]: 48 nM | IC50 [2]: 2.7 nM | Ki [3]: 19 nM

CCCc1c(OCCCOc2cc(O)c(-c3ccc(F)cc3)cc2CC)cccc1Oc1ccccc1C(=O)O [ETALOCIB]
Ki [1]: 17 nM | IC50 [2]: 3.3 nM | Ki [3]: 6.6 nM

CCc1cc(-c2ccc(F)cc2)c(O)cc1OCCCOc1cccc(Oc2ccccc2C(=O)O)c1CC(C)C
Ki [1]: 36 nM | IC50 [2]: 8.5 nM | Ki [3]: 14 nM

CCCCc1c(OCCCOc2cc(O)c(-c3ccc(F)cc3)cc2CC)cccc1Oc1ccccc1C(=O)O
Ki [1]: 34 nM | IC50 [2]: 14 nM | Ki [3]: 16 nM

CCc1cc(-c2cccc(C(F)(F)F)c2)c(O)cc1OCCCCCC(C)(C)c1nn[nH]n1
Ki [1]: 33 nM

CCc1cc(-c2ccc(F)cc2)c(O)cc1OCCCOc1cccc(OCCCCC(=O)N(C)C)c1CCC(=O)O
Ki [1]: 3.1 nM | IC50 [2]: 7.8 nM

CCCc1c(OCCCOc2cc(O)c(-c3ccc(F)cc3)cc2CC)cccc1Oc1cccc(F)c1C(=O)O
Ki [1]: 4.4 nM | IC50 [2]: 2.5 nM | Ki [3]: 9.5 nM

CCc1cc(-c2ccc(F)cc2)c(O)cc1OCCCOc1ccc2c(=O)c3ccccc3oc2c1CCC(=O)O
Ki [1]: 36 nM | Ki [3]: 4 nM

CCCc1c(OCCCOc2cc(O)c(-c3ccc(F)cc3)cc2CC)cccc1[S+]([O-])c1ccccc1C(=O)O (stereo not drawn)
Ki [1]: 14 nM | IC50 [2]: 95 nM | Ki [3]: 1.4 nM

CCc1cc(-c2ccc(F)cc2)c(O)cc1OCCCOc1cccc(OC)c1CCC(=O)O
Ki [1]: 8.3 nM | IC50 [2]: 64 nM | Ki [3]: 6.4 nM

CCc1cc(-c2ccc(F)cc2)c(O)cc1OCCCOc1ccccc1CCc1nnn[nH]1
Ki [1]: 15 nM | Ki [3]: 15 nM
